Data taken from ChEMBL document CHEMBL3425455, “Short Hydrophobic Peptides with Cyclic Constraints Are Potent Glucagon-like Peptide-1 Receptor (GLP-1R) Agonists” (J Med Chem, 2015).
pEC50, pKi: −log10 of the molar value. Positions of bridges follow the written chain, without caps; N, C: chain ends. Non-standard residues stand in square brackets, D forms with d. Residues, ends and D or L forms follow the SMILES beside them. Bip(2'-Et-4'-OMe) = CCc1cc(OC)ccc1-c1ccc(C[C@H](N)C(=O)O)cc1; Bip(2'-Me) = Cc1ccccc1-c1ccc(C[C@H](N)C(=O)O)cc1; αMePhe(2,6-F2) = C[C@](N)(Cc1c(F)cccc1F)C(=O)O; Tyr(3-I) = N[C@@H](Cc1ccc(O)c(I)c1)C(=O)O; αMePhe(2-F) = C[C@](N)(Cc1ccccc1F)C(=O)O; hhPhe = N[C@@H](CCCc1ccccc1)C(=O)O; Aad = N[C@@H](CCCC(=O)O)C(=O)O; Aib = CC(C)(N)C(=O)O

Tests used:
[1] = target: T1, Glucagon-like peptide 1 receptor (Homo sapiens, UniProt P43220); assay: Agonist activity at human GLP-1R expressed in CHO cells assessed as cAMP accumulation incubated for 30 mins; assay type: functional, cell-based
T1 sequence (P43220 whole entry): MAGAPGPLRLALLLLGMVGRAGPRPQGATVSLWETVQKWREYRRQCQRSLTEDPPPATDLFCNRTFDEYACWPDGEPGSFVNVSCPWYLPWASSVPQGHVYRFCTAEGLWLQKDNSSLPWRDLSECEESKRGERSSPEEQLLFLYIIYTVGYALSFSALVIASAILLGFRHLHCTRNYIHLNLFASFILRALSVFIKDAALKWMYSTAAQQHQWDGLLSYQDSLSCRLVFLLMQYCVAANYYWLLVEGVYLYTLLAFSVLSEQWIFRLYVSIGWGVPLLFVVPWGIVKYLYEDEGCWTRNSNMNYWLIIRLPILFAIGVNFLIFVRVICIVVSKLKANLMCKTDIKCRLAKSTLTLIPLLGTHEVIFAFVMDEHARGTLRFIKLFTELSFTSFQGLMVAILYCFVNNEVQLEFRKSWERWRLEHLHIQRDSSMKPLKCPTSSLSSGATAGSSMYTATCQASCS
Outline: (§1)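 CHO cells stably expressing human GLP-1R, grown in DMEM/F12 with GlutaMAX, PenStrep and Geneticin, were lifted and resuspended in HBSS with 5.56 mM glucose, 0.1% BSA, 0.5 mM IBMX, 5 mM HEPES (final). 1000 cells/well were exposed to compound (10 μM to 100 fM) for 30 min at room temperature. After lysis with tracer/ULight reagents (2 h, room temperature), cAMP was read by LANCE Ultra TR-FRET. Values are geometric means with standard error.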

[2] = target: T1, Glucagon-like peptide 1 receptor; assay: Agonist activity at human GLP-1R expressed in CHO cells assessed as cAMP accumulation incubated for 30 mins relative to GLP1; assay type: functional, cell-based; outline: as §1
[3] = target: T1, Glucagon-like peptide 1 receptor; assay: Displacement of [125I]-18 from human GLP-1R expressed in CHO cell membranes incubated for 120 mins by scintillation counting based radioligand binding assay
[4] = target: T1, Glucagon-like peptide 1 receptor; assay: Ratio of Ki for displacement of [125I]-18 from human GLP-1R expressed in CHO cell membranes by scintillation counting based radioligand binding assay to EC50 for Agonist activity at human GLP-1R expressed in CHO cells assessed as cAMP accumulation

Row | Structure (SMILES) | pEC50 [1] | Activity [2] [%] | pKi [3] | Ratio [4]
1 | CCc1cc(OC)ccc1-c1ccc(C[C@H](NC(=O)[C@H](CC(=O)O)NC(=O)[C@H](CO)NC(=O)[C@@H](NC(=O)[C@](C)(Cc2ccccc2F)NC(=O)[C@H]2CSSCC[C@@H](NC(=O)[C@@H](N)Cc3cnc[nH]3)C(=O)N[C@@H](CCC(=O)O)C(=O)NCC(=O)N2)[C@@H](C)O)C(=O)N[C@@H](CCCc2ccccc2)C(N)=O)cc1 | 6.96 | > 85 | 5.32 | 43
2 | CCc1cc(OC)ccc1-c1ccc(C[C@H](NC(=O)[C@H](CC(=O)O)NC(=O)[C@H](CO)NC(=O)[C@@H](NC(=O)[C@](C)(Cc2ccccc2F)NC(=O)[C@H]2CSSCC[C@H](NC(=O)[C@@H](N)Cc3cnc[nH]3)C(=O)N[C@@H](CCC(=O)O)C(=O)NCC(=O)N2)[C@@H](C)O)C(=O)N[C@@H](CCCc2ccccc2)C(N)=O)cc1 | 6.14 | > 85 | < 5.10 | –
3 | CCc1cc(OC)ccc1-c1ccc(C[C@H](NC(=O)[C@H](CC(=O)O)NC(=O)[C@H](CO)NC(=O)[C@@H](NC(=O)[C@](C)(Cc2ccccc2F)NC(=O)[C@H]2CCSSCC[C@H](NC(=O)[C@@H](N)Cc3cnc[nH]3)C(=O)N[C@@H](CCC(=O)O)C(=O)NCC(=O)N2)[C@@H](C)O)C(=O)N[C@@H](CCCc2ccccc2)C(N)=O)cc1 | 8.74 | > 85 | 6.89 | –
4 | CCc1cc(OC)ccc1-c1ccc(C[C@H](NC(=O)[C@H](CC(=O)O)NC(=O)[C@H](CO)NC(=O)[C@@H](NC(=O)[C@](C)(Cc2ccccc2F)NC(=O)[C@H]2CCSSC[C@H](NC(=O)[C@@H](N)Cc3cnc[nH]3)C(=O)N[C@@H](CCC(=O)O)C(=O)NCC(=O)N2)[C@@H](C)O)C(=O)N[C@@H](CCCc2ccccc2)C(N)=O)cc1 | 6.72 | > 85 | 6.01 | –
5 | CCc1cc(OC)ccc1-c1ccc(C[C@H](NC(=O)[C@H](CC(=O)O)NC(=O)[C@H](CO)NC(=O)[C@@H](NC(=O)[C@](C)(Cc2ccccc2F)NC(=O)[C@@H]2CCSSCC[C@@H](NC(=O)[C@@H](N)Cc3cnc[nH]3)C(=O)N[C@@H](CCC(=O)O)C(=O)NCC(=O)N2)[C@@H](C)O)C(=O)N[C@@H](CCCc2ccccc2)C(N)=O)cc1 | 6.70 | > 85 | 5.77 | –
6 | CCc1cc(OC)ccc1-c1ccc(C[C@H](NC(=O)[C@@H]2CCCCNC(=O)C[C@H](NC(=O)CNC(=O)[C@H](CCC(=O)O)NC(=O)C(C)(C)NC(=O)[C@@H](N)Cc3cnc[nH]3)C(=O)N[C@@](C)(Cc3ccccc3F)C(=O)N[C@@H]([C@@H](C)O)C(=O)N[C@@H](CO)C(=O)N2)C(=O)N[C@@H](CCCc2ccccc2)C(N)=O)cc1 (H-H[Aib]EGD[αMePhe(2-F)]TSK[Bip(2'-Et-4'-OMe)][hhPhe]-NH2; lactam 5-9) | 6.49 | > 85 | 5.92 | –
7 | CCc1cc(OC)ccc1-c1ccc(C[C@H](NC(=O)[C@H](CC(=O)O)NC(=O)[C@H](CO)NC(=O)[C@@H](NC(=O)[C@](C)(Cc2ccccc2F)NC(=O)[C@@H]2CSSC[C@@H](NC(=O)[C@@H](N)Cc3cnc[nH]3)C(=O)N[C@@H](CCC(=O)O)C(=O)NCC(=O)N2)[C@@H](C)O)C(=O)N[C@@H](CCCc2ccccc2)C(N)=O)cc1 | 6.22 | > 85 | 5.62 | –
8 | CCc1cc(OC)ccc1-c1ccc(C[C@H](NC(=O)[C@H](CC(=O)O)NC(=O)[C@H](CO)NC(=O)[C@@H](NC(=O)[C@](C)(Cc2ccccc2F)NC(=O)[C@H]2CCSSCC[C@@H](NC(=O)[C@@H](N)Cc3cnc[nH]3)C(=O)N[C@@H](CCC(=O)O)C(=O)NCC(=O)N2)[C@@H](C)O)C(=O)N[C@@H](CCCc2ccccc2)C(N)=O)cc1 | 9.14 | > 85 | 7.39 | –
9 | CCc1cc(OC)ccc1-c1ccc(C[C@H](NC(=O)[C@H](CC(=O)O)NC(=O)[C@H](CO)NC(=O)[C@@H](NC(=O)[C@](C)(Cc2ccccc2F)NC(=O)[C@@H](NC(=O)CNC(=O)[C@H](CCC(=O)O)NC(=O)C(C)(C)NC(=O)[C@@H](N)Cc2cnc[nH]2)[C@@H](C)O)[C@@H](C)O)C(=O)N[C@@H](CCCc2ccccc2)C(N)=O)cc1 (H-H[Aib]EGT[αMePhe(2-F)]TSD[Bip(2'-Et-4'-OMe)][hhPhe]-NH2) | 9.92 | > 85 | 9.24 | 3.5
10 | CCc1cc(OC)ccc1-c1ccc(C[C@H](NC(=O)[C@@H]2CC(=O)NCCCC[C@H](NC(=O)CNC(=O)[C@H](CCC(=O)O)NC(=O)C(C)(C)NC(=O)[C@@H](N)Cc3cnc[nH]3)C(=O)N[C@@](C)(Cc3ccccc3F)C(=O)N[C@@H]([C@@H](C)O)C(=O)N[C@@H](CO)C(=O)N2)C(=O)N[C@@H](CCCc2ccccc2)C(N)=O)cc1 (H-H[Aib]EGK[αMePhe(2-F)]TSD[Bip(2'-Et-4'-OMe)][hhPhe]-NH2; lactam 5-9) | 7.17 | > 85 | 7.23 | –

The remaining compounds from weak to strong by pEC50 [1], led by results:

Row | pEC50 [1] | Activity [2] [%] | pKi [3] | Ratio [4] | Structure (SMILES)
11 | 6.17 | > 85 | < 5.51 | – | CCc1cc(OC)ccc1-c1ccc(C[C@H](NC(=O)[C@H](CC(=O)O)NC(=O)[C@H](CO)NC(=O)[C@@H](NC(=O)[C@](C)(Cc2ccccc2F)NC(=O)[C@@H]2CSSC[C@H](NC(=O)[C@@H](N)Cc3cnc[nH]3)C(=O)N[C@@H](CCC(=O)O)C(=O)NCC(=O)N2)[C@@H](C)O)C(=O)N[C@@H](CCCc2ccccc2)C(N)=O)cc1
12 | 6.37 | > 85 | 6.49 | – | CCc1cc(OC)ccc1-c1ccc(C[C@H](NC(=O)[C@@H]2CCCCNC(=O)CC[C@H](NC(=O)CNC(=O)[C@H](CCC(=O)O)NC(=O)C(C)(C)NC(=O)[C@@H](N)Cc3cnc[nH]3)C(=O)N[C@@](C)(Cc3ccccc3F)C(=O)N[C@@H]([C@@H](C)O)C(=O)N[C@@H](CO)C(=O)N2)C(=O)N[C@@H](CCCc2ccccc2)C(N)=O)cc1 (H-H[Aib]EGE[αMePhe(2-F)]TSK[Bip(2'-Et-4'-OMe)][hhPhe]-NH2; lactam 5-9)
13 | 6.41 | > 85 | 5.52 | – | CCc1cc(OC)ccc1-c1ccc(C[C@H](NC(=O)[C@H](CC(=O)O)NC(=O)[C@H](CO)NC(=O)[C@@H](NC(=O)[C@](C)(Cc2ccccc2F)NC(=O)[C@@H]2CCSSCC[C@H](NC(=O)[C@@H](N)Cc3cnc[nH]3)C(=O)N[C@@H](CCC(=O)O)C(=O)NCC(=O)N2)[C@@H](C)O)C(=O)N[C@@H](CCCc2ccccc2)C(N)=O)cc1
14 | 7.02 | > 85 | 6.52 | – | CCc1cc(OC)ccc1-c1ccc(C[C@H](NC(=O)[C@@H]2CCCC(=O)NCCCC[C@H](NC(=O)CNC(=O)[C@H](CCC(=O)O)NC(=O)C(C)(C)NC(=O)[C@@H](N)Cc3cnc[nH]3)C(=O)N[C@@](C)(Cc3ccccc3F)C(=O)N[C@@H]([C@@H](C)O)C(=O)N[C@@H](CO)C(=O)N2)C(=O)N[C@@H](CCCc2ccccc2)C(N)=O)cc1 (H-H[Aib]EGK[αMePhe(2-F)]TS[Aad][Bip(2'-Et-4'-OMe)][hhPhe]-NH2; lactam 5-9)
15 | 7.09 | > 85 | 6.26 | – | CCc1cc(OC)ccc1-c1ccc(C[C@H](NC(=O)[C@H](CC(=O)O)NC(=O)[C@H](CO)NC(=O)[C@@H](NC(=O)[C@](C)(Cc2ccccc2F)NC(=O)[C@H]2CCSSC[C@@H](NC(=O)[C@@H](N)Cc3cnc[nH]3)C(=O)N[C@@H](CCC(=O)O)C(=O)NCC(=O)N2)[C@@H](C)O)C(=O)N[C@@H](CCCc2ccccc2)C(N)=O)cc1
16 | 8.00 | > 85 | 7.77 | – | CCc1cc(OC)ccc1-c1ccc(C[C@H](NC(=O)[C@@H]2CCC(=O)NCCCC[C@H](NC(=O)CNC(=O)[C@H](CCC(=O)O)NC(=O)C(C)(C)NC(=O)[C@@H](N)Cc3cnc[nH]3)C(=O)N[C@@](C)(Cc3ccccc3F)C(=O)N[C@@H]([C@@H](C)O)C(=O)N[C@@H](CO)C(=O)N2)C(=O)N[C@@H](CCCc2ccccc2)C(N)=O)cc1 (H-H[Aib]EGK[αMePhe(2-F)]TSE[Bip(2'-Et-4'-OMe)][hhPhe]-NH2; lactam 5-9)
17 | 9.72 | > 85 | 9.18 | 3.5 | CCc1cc(OC)ccc1-c1ccc(C[C@H](NC(=O)[C@H](CC(=O)O)NC(=O)[C@H](CO)NC(=O)[C@@H](NC(=O)[C@](C)(Cc2c(F)cccc2F)NC(=O)[C@@H](NC(=O)CNC(=O)[C@H](CCC(=O)O)NC(=O)C(C)(C)NC(=O)[C@@H](N)Cc2cnc[nH]2)[C@@H](C)O)[C@@H](C)O)C(=O)N[C@@H](Cc2ccc(-c3ccccc3C)cc2)C(N)=O)cc1 (H-H[Aib]EGT[αMePhe(2,6-F2)]TSD[Bip(2'-Et-4'-OMe)][Bip(2'-Me)]-NH2)
18 | 10.35 | > 85 | 8.22 | – | CCc1cc(OC)ccc1-c1ccc(C[C@H](NC(=O)[C@H](CC(=O)O)NC(=O)[C@H](CO)NC(=O)[C@@H](NC(=O)[C@](C)(Cc2ccccc2F)NC(=O)[C@@H](NC(=O)CNC(=O)[C@H](CCC(=O)O)NC(=O)C(C)(C)NC(=O)[C@@H](N)Cc2cnc[nH]2)[C@@H](C)O)[C@@H](C)O)C(=O)N[C@@H](Cc2ccc(O)c(I)c2)C(N)=O)cc1 (H-H[Aib]EGT[αMePhe(2-F)]TSD[Bip(2'-Et-4'-OMe)][Tyr(3-I)]-NH2)
